# Experimental data from ChEMBL document CHEMBL1921722, “In vitro and in vivo evaluation of select kahalalide F analogs with antitumor and antifungal activities” (Bioorg Med Chem, 2011).
# Calls of active or inactive are those of the source.
# How the values were obtained:
# DU-145 [1] = experiment: Cytotoxicity against human DU145 cells by sulforhodamine B assay; format: functional
# Procedure, shortened: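 Run by the NCI Developmental Therapeutics Program on its 60-line human tumour cell panel using the standard procedure. Compounds went through a single-concentration prescreen first, and those active by NCI criteria went on to a five-concentration growth-inhibition test. GI50 is the concentration that cuts growth of treated cells to half that of untreated control cells.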
# SF-295 = experiment: Cytotoxicity against human SF295 cells assessed as cell growth at 8 nM by sulforhodamine B assay relative to control; format: functional; settings: read-out: Activity
# NCI-H226 = experiment: Cytotoxicity against human NCI-H226 cells assessed as cell growth at 8 nM by sulforhodamine B assay relative to control; format: functional; settings: read-out: Activity
# Mus musculus = experiment: Acute toxicity in athymic nude mouse assessed as mortality at 12.5 mg/kg, […]; format: organism-based; parameters: dose 12.5 mg/kg, route intraperitoneal; settings: in vivo, ip, 576 h
# MDA-MB-231 = experiment: Antitumor activity against human MDA-MB-231 cells xenografted in mouse assessed as tumor cell killing at 4.7 mg/kg, ip qd for 4 days by MTT assay; format: functional, organism-based; parameters: dose 4.7 mg/kg
# Procedure, shortened: (§1)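 Hollow-fiber assay in mice. Tumor lines were grown in RPMI-1640 with 10% FBS and 2 mM glutamine. Cells at 2 × 10^6 cells/ml were loaded into 1 mm PVDF fibers (500,000 Da cutoff), heat-sealed at 2 cm and held 24–48 h at 37 °C, 5% CO2 before implantation. Compound was given IP. Fibers were collected the day after the fourth treatment for MTT (OD 540 nm, group means). A ≥50% cut in percent net growth versus vehicle counted as positive.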
# MOLT-4 [2] = experiment: Cytotoxicity against human MOLT4 cells assessed as cell growth at 8 nM by sulforhodamine B assay relative to control; format: functional; settings: read-out: Activity
# OVCAR-3 [3] = experiment: Cytotoxicity against human OVCAR3 cells assessed as cell growth at 8 nM by sulforhodamine B assay relative to control; format: functional; settings: read-out: Activity
# SK-OV-3 = experiment: Cytotoxicity against human SKOV3 cells assessed as cell growth at 8 nM by sulforhodamine B assay relative to control; format: functional; settings: read-out: Activity
# MOLT-4 [4] = experiment: Cytotoxicity against human MOLT4 cells assessed as cell growth at 80 nM by sulforhodamine B assay relative to control; format: functional; settings: read-out: Activity
# SNB-19 [5] = experiment: Cytotoxicity against human SNB19 cells assessed as cell growth at 80 nM by sulforhodamine B assay relative to control; format: functional; settings: read-out: Activity
# M14 [6] = experiment: Cytotoxicity against human M14 cells assessed as cell growth at 80 nM by sulforhodamine B assay relative to control; format: functional; settings: read-out: Activity
# SK-MEL-2 = experiment: Cytotoxicity against human SK-MEL-2 cells assessed as cell growth at 80 nM by sulforhodamine B assay relative to control; format: functional; settings: read-out: Activity
# IGROV-1 [7] = experiment: Cytotoxicity against human IGROV1 cells assessed as cell growth at 80 nM by sulforhodamine B assay relative to control; format: functional; settings: read-out: Activity
# OVCAR-3 [8] = experiment: Cytotoxicity against human OVCAR3 cells assessed as cell growth at 80 nM by sulforhodamine B assay relative to control; format: functional; settings: read-out: Activity
# K562 = experiment: Cytotoxicity against human K562 cells assessed as cell growth at 800 nM by sulforhodamine B assay relative to control; format: functional; settings: read-out: Activity
# HOP-92 [9] = experiment: Cytotoxicity against human HOP92 cells assessed as cell growth at 800 nM by sulforhodamine B assay relative to control; format: functional; settings: read-out: Activity
# SW-620 = experiment: Cytotoxicity against human SW620 cells assessed as cell growth at 800 nM by sulforhodamine B assay relative to control; format: functional; settings: read-out: Activity
# SNB-19 [10] = experiment: Cytotoxicity against human SNB19 cells assessed as cell growth at 800 nM by sulforhodamine B assay relative to control; format: functional; settings: read-out: Activity
# SNB-75 [11] = experiment: Cytotoxicity against human SNB75 cells assessed as cell growth at 800 nM by sulforhodamine B assay relative to control; format: functional; settings: read-out: Activity
# IGROV-1 [12] = experiment: Cytotoxicity against human IGROV1 cells assessed as cell growth at 800 nM by sulforhodamine B assay relative to control; format: functional; settings: read-out: Activity
# OVCAR-3 [13] = experiment: Cytotoxicity against human OVCAR3 cells assessed as cell growth at 800 nM by sulforhodamine B assay relative to control; format: functional; settings: read-out: Activity
# ACHN = experiment: Cytotoxicity against human ACHN cells assessed as cell growth at 800 nM by sulforhodamine B assay relative to control; format: functional; settings: read-out: Activity
# Procedure, shortened: (§2)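 Run at NCI in the DTP 60-cell-line human tumor panel by standard procedure. Compounds were first screened at a single concentration, then tested at five tenfold-spaced concentrations. GI50 is the concentration reducing treated-cell growth to half that of untreated controls; TGI is the concentration completely halting growth.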
# HOP-92 [14] = experiment: Cytotoxicity against human HOP92 cells assessed as cell growth at 8 uM by sulforhodamine B assay relative to control; format: functional; settings: read-out: Activity
# SF-539 = experiment: Cytotoxicity against human SF539 cells assessed as cell growth at 8 uM by sulforhodamine B assay relative to control; format: functional; settings: read-out: Activity
# M14 [15] = experiment: Cytotoxicity against human M14 cells assessed as cell growth at 8 uM by sulforhodamine B assay relative to control; format: functional; settings: read-out: Activity
# RXF 393 = experiment: Cytotoxicity against human RXF393 cells assessed as cell growth at 8 uM by sulforhodamine B assay relative to control; format: functional; settings: read-out: Activity
# UO-31 = experiment: Cytotoxicity against human UO31 cells assessed as cell growth at 8 uM by sulforhodamine B assay relative to control; format: functional; settings: read-out: Activity
# DU-145 [16] = experiment: Cytotoxicity against human DU145 cells assessed as cell growth at 8 uM by sulforhodamine B assay relative to control; format: functional; settings: read-out: Activity; procedure, shortened: as §2
# COLO 205 [17] = experiment: Cytotoxicity against human COLO205 cells assessed as cell growth at 80 uM by sulforhodamine B assay relative to control; format: functional; settings: read-out: Activity; procedure, shortened: as §2
# SNB-75 [18] = experiment: Cytotoxicity against human SNB75 cells assessed as cell growth at 80 uM by sulforhodamine B assay relative to control; format: functional; settings: read-out: Activity
# M14 [19] = experiment: Cytotoxicity against human M14 cells assessed as cell growth at 80 uM by sulforhodamine B assay relative to control; format: functional; settings: read-out: Activity
# OVCAR-4 = experiment: Cytotoxicity against human OVCAR4 cells assessed as cell growth at 80 uM by sulforhodamine B assay relative to control; format: functional; settings: read-out: Activity
# COLO 205 [20] = experiment: Antitumor activity against human COLO205 cells xenografted in mouse assessed as tumor cell killing at 4.7 mg/kg, ip qd for 4 days by MTT assay; format: functional, organism-based; parameters: dose 4.7 mg/kg; procedure, shortened: as §1
# HL-60(TB) = experiment: Cytotoxicity against human HL-60(TB) cells by sulforhodamine B assay; format: functional
# Procedure, shortened: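 NCI Developmental Therapeutics Program 60-cell-line human tumor panel, standard procedure. Single-concentration prescreen first; active compounds then tested at five concentrations. GI50 is the concentration reducing growth of treated cells to half that of untreated controls.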
# SF-268 = experiment: Cytotoxicity against human SF268 cells by sulforhodamine B assay; format: functional
# U-251 = experiment: Cytotoxicity against human U251 cells by sulforhodamine B assay; format: functional
# Procedure, shortened: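 NCI Developmental Therapeutics Program 60-cell-line human tumor panel screen, run at NCI. A single-concentration pre-screen was followed by a five-concentration dose-response in 10-fold steps. GI50 is the concentration that reduces growth of treated cells to half that of untreated control cells. TGI is the concentration that completely halts growth.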
structure (smiles),measurement,setting,value
C/C=C1\NC(=O)[C@H](Cc2ccccc2)NC(=O)[C@@H](C(C)C)NC(=O)[C@@H]([C@@H](C)CC)NC(=O)[C@H](NC(=O)[C@H](NC(=O)[C@H](CCCNCc2ccc(F)c(C)c2)NC(=O)[C@H]2CCCN2C(=O)[C@H](NC(=O)[C@@H](NC(=O)[C@@H](NC(=O)[C@H](NC(=O)CCCC(C)C)C(C)C)[C@@H](C)O)C(C)C)C(C)C)[C@@H](C)CC)[C@@H](C)OC(=O)[C@H](C(C)C)NC1=O,LC50,DU-145 [1],468 nM
same,GI50,DU-145 [1]; read-out: GI50,123 nM
same,TGI,DU-145 [1]; read-out: TGI,240 nM
same,GI50,DU-145 [1]; read-out: pGI50 (converted),123 nM
same,TGI,DU-145 [1]; read-out: pTGI (converted),240 nM
same,growth at 0.008 µM,SF-295,99%
same,growth at 0.008 µM,NCI-H226,101%
same,Activity,Mus musculus,Non-toxic
same,Activity,MDA-MB-231,inactive
same,growth at 0.008 µM,MOLT-4 [2],103%
same,growth at 0.008 µM,OVCAR-3 [3],105%
same,growth at 0.008 µM,SK-OV-3,102%
same,growth at 0.08 µM,MOLT-4 [4],97%
same,growth at 0.08 µM,SNB-19 [5],96%
same,growth at 0.08 µM,M14 [6],99%
same,growth at 0.08 µM,SK-MEL-2,101%
same,growth at 0.08 µM,IGROV-1 [7],107%
same,growth at 0.08 µM,OVCAR-3 [8],88%
same,growth at 0.8 µM,K562,107%
same,growth at 0.8 µM,HOP-92 [9],92%
same,growth at 0.8 µM,SW-620,40%
same,growth at 0.8 µM,SNB-19 [10],90%
same,growth at 0.8 µM,SNB-75 [11],21%
same,growth at 0.8 µM,IGROV-1 [12],48%
same,growth at 0.8 µM,OVCAR-3 [13],39%
same,growth at 0.8 µM,ACHN,81%
same,growth at 8 µM,HOP-92 [14],-62%
same,growth at 8 µM,SF-539,-93%
same,growth at 8 µM,M14 [15],-99%
same,growth at 8 µM,RXF 393,-61%
same,growth at 8 µM,UO-31,-78%
same,growth at 8 µM,DU-145 [16],-100%
same,growth at 80 µM,COLO 205 [17],33%
same,growth at 80 µM,SNB-75 [18],-19%
same,growth at 80 µM,M14 [19],-49%
same,growth at 80 µM,OVCAR-4,-20%
same,Activity,COLO 205 [20],inactive
same,GI50,HL-60(TB),1580 nM
same,TGI,HL-60(TB); read-out: pTGI (converted),3090 nM
same,GI50,SF-268,955 nM
same,GI50,U-251,363 nM
same,LC50,U-251,3160 nM
same,TGI,U-251; read-out: pTGI (converted),1260 nM
